The values below come from PubChem BioAssay AID588419 (The Scripps Research Institute Molecular Screening Center, 2011).

This experiment addresses Protein-arginine deiminase type-4 (Homo sapiens) (UniProt Q9UM07). Kind of experiment: PAD4 enzyme inhibition potency, late-stage follow-up, biochemical, BAEE substrate, citrulline absorbance, 0-6 µM range (AID 588419). The note with it: recombinant PAD4, BAEE citrulline colorimetric absorbance. In short, it runs like this:
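System: recombinant PAD4 enzyme; Amount: 0.2 µM PAD4; Medium: Tris-HCl pH 7.6, CaCl2, DTT; Timing: 15 min compound-enzyme preincubation, then 15 min substrate reaction, both 37 °C; Measured by: colorimetric absorbance at 540 nm, diacetyl monoxime/thiosemicarbazide color reagent; Read-out: IC50 from citrulline formation, quantified via citrulline standard curve; Repeats: duplicates.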

The source made the active and inactive calls.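 Rule for the calls: active = IC50 at or below 1000 nM for PAD4 enzyme inhibition; inactive = IC50 above 1000 nM.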

Sequence of Protein-arginine deiminase type-4 (Homo sapiens) (Q9UM07 whole entry, looked up): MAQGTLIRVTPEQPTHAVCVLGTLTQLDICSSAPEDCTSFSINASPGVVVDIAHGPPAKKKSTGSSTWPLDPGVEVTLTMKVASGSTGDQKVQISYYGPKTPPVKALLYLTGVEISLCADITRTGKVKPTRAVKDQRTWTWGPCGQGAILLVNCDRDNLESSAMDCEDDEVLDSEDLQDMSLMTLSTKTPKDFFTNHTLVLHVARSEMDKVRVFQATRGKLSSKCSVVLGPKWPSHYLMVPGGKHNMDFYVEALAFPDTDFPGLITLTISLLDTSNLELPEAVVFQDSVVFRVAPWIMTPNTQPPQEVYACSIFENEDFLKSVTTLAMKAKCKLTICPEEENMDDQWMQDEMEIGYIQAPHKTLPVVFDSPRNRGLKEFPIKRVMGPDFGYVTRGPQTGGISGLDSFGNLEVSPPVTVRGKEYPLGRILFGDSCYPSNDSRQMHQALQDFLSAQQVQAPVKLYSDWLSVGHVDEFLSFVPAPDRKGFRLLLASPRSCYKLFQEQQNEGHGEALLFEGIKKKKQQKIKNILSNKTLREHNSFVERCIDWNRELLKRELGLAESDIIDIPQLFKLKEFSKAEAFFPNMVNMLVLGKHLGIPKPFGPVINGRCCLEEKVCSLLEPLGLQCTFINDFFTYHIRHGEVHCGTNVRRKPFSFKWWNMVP

Consider `COC1=C(I)C(=O)c2nc(C#N)ccc2C1=O`, for which the IC50 result is “inactive”.
